Results taken from paper PMC8108540 (Arteriosclerosis, thrombosis, and vascular biology, 2020).
One block for each compound: values may come before it. Where a SMILES comes first, the peptide text is derived from it. The star is where a group is joined. Palmitoyl = CCCCCCCCCCCCCCCC(=O)*

What was measured:
p38 MAPK phosphorylation = assay: Immunoblot of 12; assay type: cell-based, human
Procedure, shortened: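 Gel-purified human platelets incubated in an aggregometer at 37 °C with 12(S)-HETE, with or without 1 or 3 μM test compound, for various times. Solubilised in SDS-PAGE sample buffer and run on 10% SDS-PAGE at equal protein. Immunoblotted for phospho-p38 (Thr180/Tyr182).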

GPR31 [1] = molecular target: T1, GPR31 (Homo sapiens, UniProt O00270); assay: 12; assay type: cell-based; settings: 100 nmol/L 12(S)-HETE, human platelets, signal at 15 to 120 minutes
Procedure, shortened: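 Gel-purified human platelets pretreated with test compound at graded levels, then activated with 12(S)-HETE. Lysis on ice for 10 min in Tris-HCl pH 7.5 buffer with NP-40, DTT and protease inhibitors, then cleared at 14 000 g. Rap1-GTP pulled down with RalGDS-RBD agarose, 60 min at 4 °C. Detected by 15% SDS-PAGE and anti-Rap1 immunoblot; lysate aliquots used for total Rap1. IC50 from dose response.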
Target sequence in this assay (O00270 whole entry): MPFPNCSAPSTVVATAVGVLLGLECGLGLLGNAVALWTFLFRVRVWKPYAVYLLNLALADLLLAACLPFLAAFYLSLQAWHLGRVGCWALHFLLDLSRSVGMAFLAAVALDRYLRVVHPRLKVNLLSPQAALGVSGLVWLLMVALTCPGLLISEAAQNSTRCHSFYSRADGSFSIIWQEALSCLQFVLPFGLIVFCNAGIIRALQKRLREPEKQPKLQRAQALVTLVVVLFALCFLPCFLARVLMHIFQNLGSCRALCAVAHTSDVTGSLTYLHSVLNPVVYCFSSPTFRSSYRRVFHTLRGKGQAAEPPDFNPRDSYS

GPR31 [2] = molecular target: T1, GPR31; assay: 12; assay type: cell-based; settings: 10 and 20 μM 12(S)-HETE, fura-2-labeled GPR31/CHO cells
Procedure, shortened: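 Human GPR31 transiently transfected into CHO cells. Cells labelled with fura-2 and challenged with 12(S)-HETE; Ca2+ flux followed over time.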
Target sequence in this assay (O00270 whole entry, species assumed): as the sequence (O00270 whole entry) above

GPR31 [3] = molecular target: T1, GPR31; assay: Cre-luciferase activation assay in GPR31-transfected CHO cells; assay type: cell-based; settings: 6 hours
Procedure, shortened: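 CHO cells cotransfected by lipofection with Cre-luciferase and GPR31 plasmids, 8 μg each. Cells plated and treated 6 h with 10 μM forskolin with or without 300 nmol/L 12(S)-HETE. Cells then lysed and luciferase activity read as relative light units.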
Target sequence in this assay (O00270 whole entry, species assumed): as the sequence (O00270 whole entry) above

human platelets [4] = assay: 12; assay type: cell-based; settings: 10 μM 12(S)-HETE, fura-2-labeled human platelets
Procedure, shortened: (§1)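 Gel-purified platelets loaded with 2.5 μM fura-2/AM, 30 min at 37 °C. Emission recorded at 510 nm with dual excitation at 340/380 nm. For line 6, platelets preincubated with test compound or vehicle before AYPGKF.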

human platelets [5] = assay: Platelet aggregation by 12; assay type: cell-based; settings: 5, 10 and 20 μmol/L 12(S)-HETE, human PRP
RASA3 = assay: Thrombin-induced RASA3 membrane localization in human platelets; assay type: cell-based; settings: GPR310 1 μM, AZD1283 10 μM, dual, or LY294002 10 μM, 3 nmol/L thrombin
platelet-rich plasma = assay: Thrombin-induced clot retraction in PRP; assay type: cell-based, human; settings: 10 or 30 μM inhibitor, 3 nmol/L thrombin, RT, 15 minutes to 4 hours
Procedure, shortened: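 Citrated platelet-rich plasma adjusted to […] and diluted in PBS with red blood cells in glass tubes. CaCl2 added to a final 0.5 mmol/L. Pretreated with 10 or 30 μM test compound, P2Y12 inhibitor or vehicle. Clotting started with 3 or 10 nmol/L thrombin at room temperature. Clots photographed at 0, 5, 10, 15 and 30 min and at 1, 2 and 4 h.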

Rap1 [6] = assay: Thrombin-induced Rap1 activation in human platelets; assay type: cell-based; settings: GPR310 3 μM, AZD1283 10 μM or dual; 3 nmol/L thrombin, 15 min, gel-purified platelets
CXCR4 = CXCR4 (Homo sapiens, UniProt P61073); assay: Calcium flux in human neutrophils, SDF1α; assay type: cell-based; settings: GPR310 6 μM, 100 nmol/L SDF1α
Sequence of CXCR4 (P61073 whole entry): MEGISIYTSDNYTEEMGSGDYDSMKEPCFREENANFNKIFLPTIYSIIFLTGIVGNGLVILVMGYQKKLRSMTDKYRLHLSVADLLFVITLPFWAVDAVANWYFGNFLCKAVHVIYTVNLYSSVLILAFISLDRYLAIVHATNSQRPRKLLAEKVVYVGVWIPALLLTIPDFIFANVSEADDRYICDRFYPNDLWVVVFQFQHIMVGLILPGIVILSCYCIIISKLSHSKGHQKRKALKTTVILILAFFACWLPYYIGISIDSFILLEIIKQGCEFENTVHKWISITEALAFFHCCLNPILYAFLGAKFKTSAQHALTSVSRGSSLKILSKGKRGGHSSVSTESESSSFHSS

mouse platelets [7] = assay: Ex vivo platelet aggregation after sc dosing; assay type: in vivo; settings: mice, 10 mg/kg sc, 4 h; AYPGKF 100 μmol/L or thrombin 10 nmol/L
pAKT, pERK = assay: Immunoblot of thrombin-induced Akt and ERK phosphorylation in human platelets; assay type: cell-based; settings: 1 μM GPR310, 3 nmol/L thrombin, 15 min
Procedure, shortened: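 Gel-purified human platelets pretreated with or without 1 μM test compound, then stimulated with 3 nmol/L thrombin for 15 min. Equal protein resolved on 10% SDS-PAGE and immunoblotted for phospho-AKT and phospho-ERK, with β-actin as loading control.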

IL-8 receptor CXCR1/2 = assay: Calcium flux in human neutrophils, IL-8; assay type: cell-based; settings: GPR310 6 μM, 50 nmol/L IL-8
[8] = Pharmacokinetics of sc injected pepducin in mouse plasma; assay type: in vivo; settings: CD-1, mouse, 10 mg/kg
Procedure, shortened: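 CD-1 mice given 10 mg/kg test compound subcutaneously in 10% DMSO. Vena cava blood drawn into heparin at 5, 15 and 30 min and 1, 4, 5, 14 and 24 h. Pepducin extracted from plasma and quantified by LC-MS to obtain peak level and terminal elimination.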

mouse platelets [9] = assay: AYPGKF-induced aggregation and ATP release in mouse PRP; assay type: cell-based; settings: 30 μM GPR310 spiked, 100 μM AYPGKF
Procedure, shortened: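 Mouse platelet-rich plasma spiked with test compound, then stimulated with 100 μM AYPGKF. Run at 37 °C with stirring at 900 rpm in a lumi-aggregometer. Aggregation and dense-granule ATP release recorded together; ATP detected with luciferin/luciferase reagent and calibrated against an ATP standard.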

PAR4 [10] = assay: AYPGKF-mediated calcium flux in human platelets; assay type: cell-based; settings: 3 μM GPR310, 160 μM AYPGKF, fura-2-labeled human platelets
Procedure, shortened: as §1

Tail bleeding time = assay type: in vivo, mouse; settings: mice, 4 hours after 5 and 10 mg/kg sc, n=10
Procedure, shortened: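 Mice anaesthetised 4 h after subcutaneous test compound or vehicle and kept on a 37 °C homeothermic blanket. Tail transected 5 mm from the tip and immersed at once in 37 °C saline. Time to cessation recorded; cessation counted only once bleeding had stopped for 1 min.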

Rap1 [11] = assay: AYPGKF; assay type: cell-based; settings: human platelets, peak shifted from 5 to 15 minutes
human platelets [12] = assay: Collagen-mediated human platelet aggregation; assay type: cell-based; settings: 10 μg/mL collagen; 3 μmol/L GPR310 or 30 μmol/L ML355; P<0.001
ADP receptors = assay: Calcium flux, ADP; assay type: cell-based, human; settings: GPR310 6 μM; 20 μM ADP
PAR1 [13] = molecular target: T2, PAR1 (Homo sapiens, UniProt P25116); assay: Calcium flux in HEK293 recombinant system, SFLLRN; assay type: cell-based; settings: GPR310 6 μM, 100 μM SFLLRN
T2 sequence (P25116 22-425): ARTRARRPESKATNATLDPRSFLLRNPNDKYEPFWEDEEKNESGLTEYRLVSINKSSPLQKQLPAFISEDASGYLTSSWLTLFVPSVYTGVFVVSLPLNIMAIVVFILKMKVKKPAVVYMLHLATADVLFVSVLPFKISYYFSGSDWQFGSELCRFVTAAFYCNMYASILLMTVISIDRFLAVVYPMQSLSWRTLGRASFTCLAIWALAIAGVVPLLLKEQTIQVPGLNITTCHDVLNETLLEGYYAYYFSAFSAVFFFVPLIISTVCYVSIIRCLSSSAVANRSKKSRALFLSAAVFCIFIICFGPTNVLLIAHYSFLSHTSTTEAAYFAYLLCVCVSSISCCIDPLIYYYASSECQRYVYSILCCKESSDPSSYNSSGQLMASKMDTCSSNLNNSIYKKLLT

PAR2 = molecular target: T3, PAR2 (Homo sapiens, UniProt P55085); assay: Calcium flux, recombinant PAR2, SLIGRL; assay type: cell-based; settings: GPR310 6 μM; 100 μM SLIGRL
T3 sequence (P55085 26-397): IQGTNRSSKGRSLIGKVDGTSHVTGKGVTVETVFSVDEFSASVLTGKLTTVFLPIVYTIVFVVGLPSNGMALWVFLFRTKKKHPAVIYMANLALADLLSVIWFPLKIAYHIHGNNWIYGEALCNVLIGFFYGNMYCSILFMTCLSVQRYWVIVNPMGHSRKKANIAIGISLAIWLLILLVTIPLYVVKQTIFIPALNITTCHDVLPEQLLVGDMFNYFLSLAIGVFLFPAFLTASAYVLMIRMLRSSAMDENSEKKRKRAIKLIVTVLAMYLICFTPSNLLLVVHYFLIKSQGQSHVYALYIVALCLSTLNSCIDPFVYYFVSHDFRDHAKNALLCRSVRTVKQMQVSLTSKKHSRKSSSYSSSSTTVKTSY

PAR1 [14] = assay: PAR1; assay type: cell-based, human
PAR4 [15] = assay: PAR4; assay type: cell-based, human; settings: 30 μmol/L ML355, 2 min preincubation, 160 μmol/L AYPGKF, aggregation at 15 min

SMILES: CCCCC/C=C\C[C@H](O)/C=C/C=C\C/C=C\CCCC(=O)O [12(S)-HETE]
- p38 MAPK phosphorylation activation (p38 MAPK phosphorylation; 100 nmol/L 12(S)-HETE, 15 minutes, human platelets): rapidly (15 minutes) activated
- Rap1-GTP activation (GPR31 [1]): strongly activated
- calcium mobilization (GPR31 [2]): low but detectable calcium transients
- inhibition of AC (adenylyl cyclase) activity (GPR31 [3]; 300 nmol/L 12(S)-HETE with 10 μM forskolin, not observed in Cre-luci controls): significant inhibition
- calcium flux (human platelets [4]): negligible
- activation of platelet aggregation (human platelets [5]): failed to effectively activate platelet aggregation

SMILES: CCOC(=O)c1cc(C#N)c(N2CCC(C(=O)NS(=O)(=O)Cc3ccccc3)CC2)nc1C [AZD1283, reference compound]
- suppression of thrombin-induced RASA3 appearance in plasma membrane (RASA3): complete suppression
- clot retraction time vs vehicle (platelet-rich plasma): longer clot retraction times
- inhibition of thrombin-induced Rap1 activation (Rap1 [6]): partially suppressed

SMILES: CCCCCCCCCCCCCCCC(=O)N[C@@H](CCCNC(=N)N)C(=O)N[C@@H](C)C(=O)N[C@@H](CC(C)C)C(=O)N[C@@H](CCC(N)=O)C(=O)N[C@@H](CCCCN)C(=O)N[C@@H](CCCNC(=N)N)C(=O)N[C@@H](CC(C)C)C(=O)N[C@@H](CCCNC(=N)N)C(=O)N[C@@H](CCC(=O)O)C(=O)N1CCC[C@H]1C(=O)N[C@@H](CCC(=O)O)C(=O)N[C@@H](CCCCN)C(=O)N[C@@H](CCC(N)=O)C(=O)N1CCC[C@H]1C(=O)N[C@@H](CCCCN)C(=O)N[C@@H](CC(C)C)C(=O)N[C@@H](CCC(N)=O)C(=O)N[C@@H](CCCNC(=N)N)C(=O)N[C@@H](C)C(=O)N[C@@H](CCC(N)=O)C(=O)N[C@@H](C)C(N)=O [GPR310] (Palmitoyl-RALQKRLREPEKQPKLQRAQA-NH2; C-terminus assumed)
- inhibition of 12(S)-HETE-induced p38 MAPK phosphorylation (p38 MAPK phosphorylation; 1 to 3 μM GPR310, human platelets): completely attenuated
- suppression of thrombin-induced RASA3 appearance in plasma membrane (RASA3): complete suppression
- inhibition of calcium flux (CXCR4) (CXCR4): did not inhibit
- ex vivo antiplatelet effect at high agonist concentration (mouse platelets [7]): reversed
- inhibition of thrombin-induced Akt phosphorylation (pAKT, pERK): attenuated
- inhibition of thrombin-mediated ERK activation (pAKT, pERK): inhibited
- inhibition of calcium flux (CXCR1/2) (IL-8 receptor CXCR1/2): did not inhibit
- Tmax [8]: 1 h
- level at time molar at 4 h [8]: 3500 nM
- level at time molar at 14 h [8]: 10 nM
- inhibition of ATP release, mouse PRP (mouse platelets [9]): inhibited
- inhibition of platelet aggregation, mouse PRP (mouse platelets [9]): inhibited
- suppression of AYPGKF-mediated Ca2+ response (PAR4 [10]): 80%
- tail bleeding time vs vehicle control (Tail bleeding time): no difference
- inhibition of AYPGKF-induced Rap1-GTP signal (Rap1 [11]): significantly attenuated
- inhibition of collagen-mediated platelet aggregation (human platelets [12]): almost completely inhibited
- clot retraction time vs vehicle (platelet-rich plasma): longer clot retraction times
- inhibition of calcium flux (ADP receptors) (ADP receptors): did not inhibit
- inhibition of PAR1 calcium flux (PAR1 [13]): minimal inhibition
- inhibition of recombinant PAR2 calcium flux (PAR2): no detected inhibition
- inhibition of thrombin-induced Rap1 activation (Rap1 [6]): partially suppressed
- inhibition of PAR1-mediated platelet aggregation (PAR1 [14]; 10 μmol/L GPR310, 3 μM SFLLRN, gel-purified human platelets): significant inhibition
- inhibition of PAR1-mediated platelet aggregation (PAR1 [14]; 10 μmol/L GPR310, 10 μmol/L SFLLRN, gel-purified human platelets): no significant effect

SMILES: COc1cccc(CNc2ccc(S(=O)(=O)Nc3nc4ccccc4s3)cc2)c1O [ML355, reference compound]
- inhibition of PAR4-mediated platelet aggregation (PAR4 [15]): inhibition
- inhibition of collagen-mediated platelet aggregation (human platelets [12]): to a similar extent
- inhibition of PAR1-mediated platelet aggregation (PAR1 [14]; 30 μmol/L ML355, 3 μmol/L SFLLRN): considerable inhibition
- inhibition of PAR1-mediated platelet aggregation (PAR1 [14]; 30 μmol/L ML355, 10 μmol/L SFLLRN): but not 10 μmol/L SFLLRN

- induction of cAMP-responsive element-luciferase reporter (GPR31 [3]; CHO-K1 cells expressing GPR31 and Cre-luciferase, 10 μM forskolin): 10 fold
SMILES: C=C[C@@]1(C)CC(=O)[C@]2(O)[C@@]3(C)[C@@H](O)CCC(C)(C)[C@@H]3[C@H](O)[C@H](OC(C)=O)[C@@]2(C)O1 [forskolin]
